Test results taken from ChEMBL document CHEMBL1150111, “Natural products inhibiting Candida albicans secreted aspartic proteases from Lycopodium cernuum” (J Nat Prod, 2002).
In brackets after ≈: the same amount, converted by molar mass. Activity calls are given as the source filed them. The calls are words filed in the database; no cut-off is given here.

Test system: not listed separately
Assay: (§1) Inhibition of Candida albicans secreted aspartic protease
How it was run: (§2)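 Candida albicans secreted aspartic protease (SAP) inhibition assay run by the earlier published method. Aspartic protease inhibitor pepstatin A served as positive control. Activity is reported as IC50 in µg/mL.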

Row | IC50 | SMILES
1 | 8.5 µg/mL (≈ 11.7 µM) | O=C(/C=C/c1ccc(O)cc1)OC[C@H]1O[C@@H](Oc2ccc(-c3cc(=O)c4c(O)cc(O)cc4o3)cc2)[C@H](OC(=O)/C=C/c2ccc(O)cc2)[C@@H](O)[C@@H]1O
2 | 0.0015 µg/mL (≈ 0.00219 µM) | CC(C)CC(=O)N[C@H](C(=O)N[C@H](C(=O)N[C@@H](CC(C)C)[C@@H](O)CC(=O)N[C@@H](C)C(=O)N[C@@H](CC(C)C)[C@@H](O)CC(=O)O)C(C)C)C(C)C [PEPSTATIN]
3 | 20 µg/mL (≈ 38.3 µM) | C[C@@]12CC[C@@H]3[C@](C)(CC[C@H](O)[C@]3(C)C(=O)O)[C@H]1CC[C@@H]1[C@@]3(C)CC[C@@H](O)[C@](C)(CO)[C@@H]3C[C@H](O)[C@@]1(O)C2 [LYCERNUIC ACID C]

Test system: Candida albicans
Assay: as §1
How it was run: as §2

Row | SMILES | Activity
4 | CC(=O)O[C@H]1CC[C@@]2(C)[C@@H](CC[C@@]3(C)CC4=C(CC[C@@H]32)[C@@]2(C)CC[C@@H](OC(C)=O)C(C)(C)[C@@H]2CC4)[C@@]1(C)C(=O)O | inactive
5 | CC1(C)[C@@H](O)CC[C@@]2(C)[C@H]1CC[C@@]1(C)CC3=CC[C@H]4C(C)(C)[C@@H](O)CC[C@]4(C)[C@H]3CC[C@@H]12 | inactive
6 | CC1(C)[C@H](O)CC[C@]2(C)[C@H]3CC[C@H]4[C@@](C)(CC[C@@H]5[C@]4(C)CC[C@@H](O)[C@]5(C)CO)CC3=CC(=O)[C@@H]12 | inactive
7 | COC(=O)[C@]1(C)[C@@H]2CC[C@@]3(C)CC4=CC(=O)[C@@H]5[C@](C)(CC[C@@H](O)[C@]5(C)CO)[C@H]4CC[C@@H]3[C@@]2(C)CC[C@@H]1O | inactive
8 | CC(=O)O[C@H]1CC[C@@]2(C)[C@@H](CC[C@@]3(C)CC4=CC[C@H]5C(C)(C)[C@H](OC(C)=O)CC[C@]5(C)[C@H]4CC[C@@H]32)[C@@]1(C)C(=O)O | inactive
9 | CC1(C)[C@@H](O)CC[C@@]2(C)[C@H]1CC[C@@]1(C)CC3=CC[C@H]4C(C)(C)[C@H](O)CC[C@]4(C)[C@H]3CC[C@@H]12 | inactive
10 | CC(=O)OC[C@]1(C)[C@@H]2C[C@H](OC(C)=O)[C@@]3(O)C[C@]4(C)CC[C@@H]5[C@](C)(CC[C@H](OC(C)=O)[C@]5(C)C(=O)O)[C@H]4CC[C@@H]3[C@@]2(C)CC[C@H]1OC(C)=O | inactive
11 | COC(=O)[C@@]1(C)[C@H](O)CC[C@@]2(C)[C@H]1CC[C@@]1(C)CC3=CC(=O)[C@@H]4[C@](C)(CC[C@@H](O)[C@]4(C)CO)[C@H]3CC[C@@H]12 | inactive
12 | CC(=O)O[C@H]1CC[C@@]2(C)[C@@H](CC[C@@]3(C)C[C@@]4(O)CC[C@H]5C(C)(C)[C@H](OC(C)=O)CC[C@]5(C)[C@H]4CC[C@@H]32)[C@@]1(C)C(=O)O | inactive

Second part, the compound after the results:

Row | Activity | SMILES
13 | inactive | CC1(C)[C@H](O)CC[C@]2(C)[C@H]3CC[C@H]4[C@@](C)(CC[C@@H]5[C@]4(C)CC[C@H](O)[C@]5(C)C(=O)O)CC3=CC[C@@H]12
14 | inactive | CC1(C)[C@H](O)CC[C@@]2(C)[C@H]1CC[C@]1(O)C[C@]3(C)CC[C@@H]4[C@](C)(CC[C@H](O)[C@]4(C)C(=O)O)[C@H]3CC[C@@H]12
15 | inactive | CC(=O)O[C@H]1CC[C@@]2(C)[C@@H](CC[C@@]3(C)C[C@@]4(O)[C@H](CC[C@@H]32)[C@@]2(C)CC[C@@H](OC(C)=O)C(C)(C)[C@@H]2C[C@@H]4O)[C@@]1(C)C(=O)O
16 | inactive | CC1(C)[C@H](O)CC[C@]2(C)[C@H]3CC[C@H]4[C@@](C)(CC[C@@H]5[C@]4(C)CC[C@H](O)[C@]5(C)C(=O)O)C[C@]3(O)[C@@H](O)C[C@@H]12
17 | inactive | C[C@@]12CC[C@@H]3[C@](C)(CC[C@H](O)[C@]3(C)C(=O)O)[C@H]1CC[C@H]1C(=CC[C@@H]3[C@]1(C)CC[C@@H](O)[C@]3(C)CO)C2
18 | inactive | CC(=O)O[C@H]1CC[C@@]2(C)[C@@H](CC[C@@]3(C)C[C@@]4(O)[C@H](O)C[C@H]5C(C)(C)[C@H](OC(C)=O)CC[C@]5(C)[C@H]4CC[C@@H]32)[C@@]1(C)C(=O)O
